The record followed here is ChEMBL document CHEMBL1137366, “Novel Schiff base copper complexes of quinoline-2 carboxaldehyde as proteasome inhibitors in human prostate cancer cells” (J Med Chem, 2006).

Assay [1] deals with LNCaP. Kind of assay: Inhibition in LnCaP cell line growth by ELISA apoptosis assay upto 20 uM. The assay is classed as functional, cell-based. As to conditions: Homo sapiens. Put shortly:
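Apoptotic cell death in LNCaP cells measured by histone/DNA ELISA. Cells were treated for 72 h at 10 and 20 µM and compared with a control.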
For orientation: ELISA stands for enzyme-linked immunosorbent assay.

Assay [2] relates to LNCaP. Nature of the assay: Induction of apoptosis in LnCaP cells assessed as PARP cleavage by Western blot analysis. Format: functional, cell-based. As to conditions: Homo sapiens.
The test system of assay [3] is LNCaP. Nature of the assay: Cytotoxicity against human LnCaP cell line by MTT assay after 72 hrs. Format: functional, cell-based. Put shortly: (§1)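 MTT growth-inhibition assay in prostate cancer cells. Cells were exposed to compounds for 72 h. IC50 was taken from the dose–response data.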
The target of assay [4] is T1, Proteasome Macropain subunit MB1 (Homo sapiens, UniProt P28074).
T1 sequence (P28074 whole entry): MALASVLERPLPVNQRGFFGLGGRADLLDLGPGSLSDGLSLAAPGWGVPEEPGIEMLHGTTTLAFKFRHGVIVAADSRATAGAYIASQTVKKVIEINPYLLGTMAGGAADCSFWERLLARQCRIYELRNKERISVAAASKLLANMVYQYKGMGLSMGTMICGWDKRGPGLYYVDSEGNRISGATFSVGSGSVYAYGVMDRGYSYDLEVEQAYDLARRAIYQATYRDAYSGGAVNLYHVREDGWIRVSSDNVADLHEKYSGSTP
Kind of assay: Inhibition of chymotrypsin-like activity of proteasome in intact LnCaP cells. The assay is classed as cell-based. Summed up:
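Intact LNCaP cells were treated, then whole-cell extracts were assayed for proteasome chymotrypsin-like activity. CuCl2 alone served as control. IC50 values were derived.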

For another assay, the system named is PC-3. Nature of the assay: Cytotoxicity against human PC3 cell line by MTT assay after 72 hrs. The following applies: PC-3, 72 h. The assay is classed as functional, cell-based. Put shortly: as §1
In general terms: Tetrazolium assays rely on reduction of a dye to a coloured formazan, in cell work by metabolically active cells.

The subject of assay [5] is LNCaP. Nature of the assay: Induction of apoptosis in LnCaP cells measured by hydrogen peroxide assay. Format: functional, cell-based. As to conditions: Homo sapiens. Put shortly: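 LNCaP cells were treated for 24 h at 4, 7 and 10 µM. H2O2 was then measured with the Amplex Red hydrogen peroxide kit at time points from 1 to 6 h. Absorbance was normalized to control.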

Each structure is given as a SMILES string. The source made the active and inactive calls. The calls are words filed in the database; no cut-off is given here.

A word on the IC50: it is the midpoint of a concentration-inhibition curve. Turning to `NC(=S)N/N=C/c1ccc2ccccc2n1`, the Activity result in the assay on LNCaP [1] was “Dose-dependent effect”. Also, in the assay with LNCaP [2], the outcome was Active. Moreover, the figures for the IC50 (with LNCaP [3]; in assay [4]; with PC-3) were 16 µM, not below 10 µM and 21 µM, respectively. Besides, the result with LNCaP [5] was inactive.
Consider `O=C(N/N=C/c1ccc2ccccc2n1)c1ccccc1O`, for which the IC50 is 20 µM in the assay with LNCaP [3] and 31 µM in the assay with PC-3.
With `O=C(N/N=C/c1ccc2ccccc2n1)c1ccccc1`, the IC50 with LNCaP [3] is 20 µM; with PC-3 it was 25 µM.
